From ChEMBL document CHEMBL5724801, “EUbOPEN Chemogenomics Library - Multiplex” (2024)
“And” between values parts separate entries of the source, which are not always exact repeats. Identical values can stand only once.

Test system: Fibroblast
Experiment: Multiplex assay against human fibroblast
Type: toxicity, cell-based
Procedure, shortened: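 Live cells were stained at seeding with Hoechst33342, BioTracker Green Microtubule Cytoskeleton Dye, MitoTracker Red and Annexin V Alexa Fluor 680, then imaged on a CQ1 microscope at 37°C and 5% CO2 after compound addition. CellPathfinder machine-learning gating split cells into Hoechst high-intensity objects or normal cells. Normal cells were split into healthy, pyknosed or fragmented nuclei, and pyknosed cells into mitotic or apoptotic. Tubulin, mitochondrial-mass and membrane-permeability phenotypes are per cents of healthy-nucleus cells.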

[1] = 12 h, 1 µM, compound concentration 1 uM
[2] = 12 h, 10 µM, compound concentration 10 uM
[3] = 24 h, 1 µM, compound concentration 1 uM
[4] = 24 h, 10 µM, compound concentration 10 uM
[5] = 48 h, 1 µM, compound concentration 1 uM
[6] = 48 h, 10 µM, compound concentration 10 uM

Structure (SMILES): CCCCCN1C(=O)C2(COc3cc4c(cc32)OCO4)c2ccccc21 (stereo unspecified)
- Population Apoptotic (%) [1]: 17.31% and 20.59%
- Population Fragmented Nuclei (%) [1]: 11.05% and 2.26%
- Population Healthy Nuclei (%) [1]: 61.58% and 82.35%
- Population Hoechst High Intensity Objects (%) [1]: 0%
- Population Membrane Permeable-Phenotype (%) [1]: 2.56% and 3.85%
- Population Mitochondria Different-Phenotype (%) [1]: 11.97% and 6.04%
- Population Mitotic Cells (%) [1]: 82.69% and 79.41%
- Population Normal (%) [1]: 100%
- Population Pyknosed Nuclei (%) [1]: 27.37% and 15.38%
- Population Tubulin-Different-Phenotype (%) [1]: 20.51% and 12.09%
- Total Cell Count [1]: 190 and 221
- Population Fragmented Nuclei (%) [2]: 8.24% and 5.79%
- Population Healthy Nuclei (%) [2]: 54.95% and 72.97%
- Population Hoechst High Intensity Objects (%) [2]: 0%
- Population Membrane Permeable-Phenotype (%) [2]: 4% and 3.7%
- Population Mitochondria Different-Phenotype (%) [2]: 14% and 13.76%
- Population Mitotic Cells (%) [2]: 97.01% and 85.45%
- Population Normal (%) [2]: 100%
- Population Pyknosed Nuclei (%) [2]: 36.81% and 21.24%
- Population Tubulin-Different-Phenotype (%) [2]: 36% and 35.45%
- Total Cell Count [2]: 182 and 259
- Population Apoptotic (%) [3]: 18.18% and 13.04%
- Population Fragmented Nuclei (%) [3]: 9.76% and 2.67%
- Population Healthy Nuclei (%) [3]: 74.15% and 87.11%
- Population Hoechst High Intensity Objects (%) [3]: 0%
- Population Membrane Permeable-Phenotype (%) [3]: 4.61% and 1.53%
- Population Mitochondria Different-Phenotype (%) [3]: 7.89% and 4.59%
- Population Mitotic Cells (%) [3]: 81.82% and 86.96%
- Population Normal (%) [3]: 100%
- Population Pyknosed Nuclei (%) [3]: 16.1% and 10.22%
- Population Tubulin-Different-Phenotype (%) [3]: 16.45% and 15.82%
- Total Cell Count [3]: 205 and 225
- Population Apoptotic (%) [4]: 4.65% and 8.82%
- Population Fragmented Nuclei (%) [4]: 8.78% and 2.37%
- Population Healthy Nuclei (%) [4]: 70.24% and 84.19%
- Population Hoechst High Intensity Objects (%) [4]: 0%
- Population Membrane Permeable-Phenotype (%) [4]: 1.39% and 0.94%
- Population Mitochondria Different-Phenotype (%) [4]: 13.19% and 12.21%
- Population Mitotic Cells (%) [4]: 95.35% and 91.18%
- Population Normal (%) [4]: 100%
- Population Pyknosed Nuclei (%) [4]: 20.98% and 13.44%
- Population Tubulin-Different-Phenotype (%) [4]: 42.36% and 37.09%
- Total Cell Count [4]: 205 and 253
- Population Fragmented Nuclei (%) [5]: 11.57% and 4.05%
- Population Healthy Nuclei (%) [5]: 82.41% and 89.64%
- Population Hoechst High Intensity Objects (%) [5]: 0%
- Population Membrane Permeable-Phenotype (%) [5]: 1.12% and 3.02%
- Population Mitotic Cells (%) [5]: 92.31% and 64.29%
- Population Normal (%) [5]: 100%
- Population Pyknosed Nuclei (%) [5]: 6.02% and 6.31%
- Population Tubulin-Different-Phenotype (%) [5]: 5.62% and 14.07%
- Total Cell Count [5]: 216 and 222
- Population Apoptotic (%) [6]: 37.5% and 23.53%
- Population Fragmented Nuclei (%) [6]: 7.32% and 3.05%
- Population Healthy Nuclei (%) [6]: 84.88% and 90.46%
- Population Hoechst High Intensity Objects (%) [6]: 0%
- Population Membrane Permeable-Phenotype (%) [6]: 1.15% and 2.95%
- Population Mitochondria Different-Phenotype (%) [6]: 15.52% and 5.91%
- Population Mitotic Cells (%) [6]: 62.5% and 76.47%
- Population Normal (%) [6]: 100%
- Population Pyknosed Nuclei (%) [6]: 7.8% and 6.49%
- Population Tubulin-Different-Phenotype (%) [6]: 16.09% and 33.76%
- Total Cell Count [6]: 205 and 262

Structure (SMILES): CCn1c(-c2nonc2N)nc2c(C#CC(C)(C)O)ncc(OCC3CCCNC3)c21 (stereo unspecified)
- Population Apoptotic (%) [1]: 9.09% and 27.03%
- Population Fragmented Nuclei (%) [1]: 15.15% and 9.22%
- Population Healthy Nuclei (%) [1]: 64.85% and 77.66%
- Population Hoechst High Intensity Objects (%) [1]: 0%
- Population Membrane Permeable-Phenotype (%) [1]: 4.67% and 1.83%
- Population Mitochondria Different-Phenotype (%) [1]: 8.41% and 8.68%
- Population Mitotic Cells (%) [1]: 90.91% and 72.97%
- Population Normal (%) [1]: 100%
- Population Pyknosed Nuclei (%) [1]: 20% and 13.12%
- Population Tubulin-Different-Phenotype (%) [1]: 9.35% and 19.63%
- Total Cell Count [1]: 165 and 282
- Population Apoptotic (%) [2]: 13.33% and 12.2%
- Population Fragmented Nuclei (%) [2]: 17.67% and 9.62%
- Population Healthy Nuclei (%) [2]: 66.43% and 74.62%
- Population Hoechst High Intensity Objects (%) [2]: 0%
- Population Membrane Permeable-Phenotype (%) [2]: 6.91% and 2.06%
- Population Mitochondria Different-Phenotype (%) [2]: 25% and 13.4%
- Population Mitotic Cells (%) [2]: 86.67% and 87.8%
- Population Normal (%) [2]: 100%
- Population Pyknosed Nuclei (%) [2]: 15.9% and 15.77%
- Population Tubulin-Different-Phenotype (%) [2]: 35.64% and 40.21%
- Total Cell Count [2]: 283 and 260
- Population Fragmented Nuclei (%) [3]: 14.1% and 7.45%
- Population Healthy Nuclei (%) [3]: 73.08% and 80.78%
- Population Hoechst High Intensity Objects (%) [3]: 0%
- Population Membrane Permeable-Phenotype (%) [3]: 0.88% and 1.46%
- Population Mitochondria Different-Phenotype (%) [3]: 5.26% and 11.65%
- Population Mitotic Cells (%) [3]: 90% and 63.33%
- Population Normal (%) [3]: 100%
- Population Pyknosed Nuclei (%) [3]: 12.82% and 11.76%
- Total Cell Count [3]: 156 and 255
- Population Apoptotic (%) [4]: 7.41% and 9.09%
- Population Fragmented Nuclei (%) [4]: 24.25% and 15.79%
- Population Healthy Nuclei (%) [4]: 61.04% and 77.78%
- Population Hoechst High Intensity Objects (%) [4]: 0%
- Population Membrane Permeable-Phenotype (%) [4]: 1.79% and 2.26%
- Population Mitotic Cells (%) [4]: 92.59% and 90.91%
- Population Normal (%) [4]: 100%
- Population Pyknosed Nuclei (%) [4]: 14.71% and 6.43%
- Population Tubulin-Different-Phenotype (%) [4]: 40.18% and 33.08%
- Total Cell Count [4]: 367 and 342
- Population Apoptotic (%) [5]: 23.08% and 33.33%
- Population Fragmented Nuclei (%) [5]: 5.03% and 4.44%
- Population Healthy Nuclei (%) [5]: 86.79% and 87.1%
- Population Hoechst High Intensity Objects (%) [5]: 0%
- Population Membrane Permeable-Phenotype (%) [5]: 2.9% and 4.63%
- Population Mitotic Cells (%) [5]: 76.92% and 66.67%
- Population Normal (%) [5]: 100%
- Population Pyknosed Nuclei (%) [5]: 8.18% and 8.47%
- Total Cell Count [5]: 159 and 248
- Population Apoptotic (%) [6]: 30% and 29.41%
- Population Fragmented Nuclei (%) [6]: 21.53% and 21.32%
- Population Healthy Nuclei (%) [6]: 69.97% and 74.37%
- Population Hoechst High Intensity Objects (%) [6]: 0%
- Population Membrane Permeable-Phenotype (%) [6]: 1.21% and 0.68%
- Population Mitochondria Different-Phenotype (%) [6]: 8.91% and 1.71%
- Population Mitotic Cells (%) [6]: 70% and 70.59%
- Population Normal (%) [6]: 100%
- Population Pyknosed Nuclei (%) [6]: 8.5% and 4.31%
- Population Tubulin-Different-Phenotype (%) [6]: 29.55% and 33.11%
- Total Cell Count [6]: 353 and 394

Structure (SMILES): NC1=NC(=O)/C(=C2\CCNC(=O)c3[nH]c4ccccc4c32)N1
- Population Apoptotic (%) [1]: 5.88% and 11.11%
- Population Healthy Nuclei (%) [1]: 60.61% and 85.31%
- Population Hoechst High Intensity Objects (%) [1]: 0%
- Population Membrane Permeable-Phenotype (%) [1]: 2% and 1.91%
- Population Mitochondria Different-Phenotype (%) [1]: 8% and 7.66%
- Population Mitotic Cells (%) [1]: 94.12% and 88.89%
- Population Normal (%) [1]: 100%
- Population Pyknosed Nuclei (%) [1]: 20.61% and 11.02%
- Population Tubulin-Different-Phenotype (%) [1]: 10% and 11.48%
- Total Cell Count [1]: 165 and 245
- Population Fragmented Nuclei (%) [2]: 8.29% and 5.11%
- Population Healthy Nuclei (%) [2]: 63.9% and 72.73%
- Population Hoechst High Intensity Objects (%) [2]: 0%
- Population Membrane Permeable-Phenotype (%) [2]: 3.82% and 2.34%
- Population Mitochondria Different-Phenotype (%) [2]: 7.63% and 9.38%
- Population Mitotic Cells (%) [2]: 92.98% and 76.92%
- Population Normal (%) [2]: 100%
- Population Pyknosed Nuclei (%) [2]: 27.8% and 22.16%
- Population Tubulin-Different-Phenotype (%) [2]: 9.92% and 14.06%
- Total Cell Count [2]: 205 and 176
- Population Apoptotic (%) [3]: 10% and 14.71%
- Population Fragmented Nuclei (%) [3]: 10% and 5.2%
- Population Healthy Nuclei (%) [3]: 73.33% and 81.2%
- Population Hoechst High Intensity Objects (%) [3]: 0%
- Population Membrane Permeable-Phenotype (%) [3]: 6.06% and 1.48%
- Population Mitochondria Different-Phenotype (%) [3]: 3.79% and 8.37%
- Population Mitotic Cells (%) [3]: 90% and 85.29%
- Population Normal (%) [3]: 100%
- Population Pyknosed Nuclei (%) [3]: 16.67% and 13.6%
- Population Tubulin-Different-Phenotype (%) [3]: 12.12% and 11.33%
- Total Cell Count [3]: 180 and 250
- Population Apoptotic (%) [4]: 4.92% and 12.82%
- Population Fragmented Nuclei (%) [4]: 6.84% and 5.46%
- Population Healthy Nuclei (%) [4]: 67.09% and 73.22%
- Population Hoechst High Intensity Objects (%) [4]: 0%
- Population Membrane Permeable-Phenotype (%) [4]: 5.1% and 0%
- Population Mitochondria Different-Phenotype (%) [4]: 3.82% and 5.97%
- Population Mitotic Cells (%) [4]: 95.08% and 87.18%
- Population Normal (%) [4]: 100%
- Population Pyknosed Nuclei (%) [4]: 26.07% and 21.31%
- Population Tubulin-Different-Phenotype (%) [4]: 12.1% and 15.67%
- Total Cell Count [4]: 234 and 183
- Population Fragmented Nuclei (%) [5]: 13% and 5%
- Population Healthy Nuclei (%) [5]: 83% and 91.25%
- Population Hoechst High Intensity Objects (%) [5]: 0%
- Population Membrane Permeable-Phenotype (%) [5]: 1.2% and 2.74%
- Population Mitotic Cells (%) [5]: 87.5% and 55.56%
- Population Normal (%) [5]: 100%
- Population Pyknosed Nuclei (%) [5]: 4% and 3.75%
- Population Tubulin-Different-Phenotype (%) [5]: 6.02% and 11.42%
- Total Cell Count [5]: 200 and 240
- Population Apoptotic (%) [6]: 19.05% and 14.29%
- Population Fragmented Nuclei (%) [6]: 4.95% and 6.88%
- Population Healthy Nuclei (%) [6]: 87.63% and 85.71%
- Population Hoechst High Intensity Objects (%) [6]: 0%
- Population Membrane Permeable-Phenotype (%) [6]: 0.4% and 4.32%
- Population Mitochondria Different-Phenotype (%) [6]: 11.69% and 2.47%
- Population Mitotic Cells (%) [6]: 80.95% and 85.71%
- Population Normal (%) [6]: 100%
- Population Pyknosed Nuclei (%) [6]: 7.42% and 7.41%
- Population Tubulin-Different-Phenotype (%) [6]: 6.45% and 14.2%
- Total Cell Count [6]: 283 and 189
